Experimental data as given in the RNAGym collection of RNA variant scans (doi:10.1002/anie.201605470).

B1: Osa-1-4 twister ribozyme (parent)
chain: CCGCCUAACACUGCCAAUGCCGGUCCCAAGCCCGGAUAAAAGUGGAGGGGGCGG

Variants of: B1
Experiment: self-cleavage, relative activity (ratio to wild type); higher = more cleavage; co-transcriptional
Procedure, shortened: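 Relative activity is the fraction cleaved divided by that of the wild-type ribozyme. The library came from a DNA template for a 54-nucleotide Oryza sativa twister ribozyme, doped at the 48 positions downstream of the cleavage site with 97 % wild-type base and 1 % of each other base. After 2 h of in vitro transcription at 37 °C with co-transcriptional self-cleavage, the RNA was reverse-transcribed with a template-switching oligonucleotide, amplified by PCR and deep-sequenced, and reads with or without upstream sequence gave the cleavage status.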

Variant | self-cleavage
C31U U18C | 0.87
C31U U18G | 0.82
C31U U18A | 0.9
C31G G23C | 0.11
C31G G23A | 0.06
C31G G23U | 0.03
C31G G30A | 0.04
C31G G30C | 0.03
C31G G30U | 0.04
C31U G45C | 0.04
C31U G45U | 0.04
C31U G45A | 0.04
C31U G47C | 0.03
C31U G47A | 0.05
C31U G47U | 0.05
C31U G22U | 0.3
C31U G22C | 0.07
C31U G22A | 0.52
C31G G42C | 0.05
C31G G42U | 0.02
C31G G42A | 0.1
C31U U37A | 0.84
C31U U37C | 0.94
C31U U37G | 1

Variant | self-cleavage
C31U G44U | 0.51
C31U G44A | 0.29
C31U G44C | 0.62
C32A C33A | 0.07
C32A C33U | 0.05
C32A C33G | 0.03
C31G G54A | 0.1
C31G G54C | 0.07
C31G G54U | 0.19
C31G G44A | 0.08
C31G G44C | 0.07
C31G G44U | 0.05
C31G G13C | 0.06
C31G G13A | 0.06
C31G G13U | 0.04
C31G G22C | 0.04
C31G G22A | 0.11
C31G G22U | 0.05
C31U G54C | 0.27
C31U G54A | 0.32
C31U G54U | 0.5
C31G G34U | 0.08
C31G G34A | 0.11
C31G G34C | 0.1

Variant | self-cleavage
C31U G13C | 0.02
C31U G13A | 0.89
C31U G13U | 0.05
C31U C9A | 0.11
C31U C9U | 0.32
C31U C9G | 0.16
C31G G19U | 0.05
C31G G19A | 0.08
C31G G19C | 0.02
C31G U37A | 0.12
C31G U37C | 0.09
C31G U37G | 0.14
C31U U43C | 0.08
C31U U43A | 0.17
C31U U43G | 0.1
C31G G49A | 0.05
C31G G49U | 0.03
C31G G49C | 0.03
C31U G34C | 0.24
C31U G34U | 0.56
C31U G34A | 0.42
C32A | 0.15
C31G U24G | 0.02
C31G U24C | 0.03

Variant | self-cleavage
C31G U24A | 0.04
C31U G23U | 0.04
C31U G23C | 0.04
C31U G23A | 0.07
C31U G35C | 0.14
C31U G35U | 0.85
C31U G35A | 0.87
C31U G49C | 0.05
C31U G49U | 0.06
C31U G49A | 0.06
C31U G50C | 0.26
C31U G50A | 0.64
C31U G50U | 0.6
C31G U18G | 0.15
C31G U18A | 0.1
C31G U18C | 0.13
C31U U24A | 0.02
C31U U24G | 0.03
C31U U24C | 0.05
C31G G51U | 0.05
C31G G51A | 0.08
C31G G51C | 0.04
C32A G13A | 0.01
C32A G13C | 0.01

Variant | self-cleavage
C32A G13U | 0.01
C31G G47C | 0.03
C31G G47A | 0.04
C31G G47U | 0.04
C31G U43G | 0.09
C31G U43A | 0.1
C31G U43C | 0.06
C31U | 0.97
C31G U12A | 0.08
C31G U12C | 0.06
C31G U12G | 0.05
C31U C52U | 0.96
C31U C52G | 0.75
C31U C52A | 0.57
C31G G48U | 0.02
C31G G48C | 0.03
C31G G48A | 0.03
C31U C33A | 0.08
C31U C33G | 0.06
C31U C33U | 0.31
C31G G35U | 0.12
C31G G35C | 0.04
C31G G35A | 0.15
C31U G53A | 0.19

Variant | self-cleavage
C31U G53C | 0.05
C31U G53U | 0.08
C31U G19C | 0.06
C31U G19A | 0.14
C31U G19U | 0.05
C31U G30C | 0.03
C31U G30U | 0.03
C31U G30A | 0.03
C31G G45C | 0.03
C31G G45U | 0.03
C31G G45A | 0.04
C32A C52A | 0.1
C32A C52G | 0.1
C32A C52U | 0.18
C32A C9G | 0.06
C32A C9A | 0.05
C32A C9U | 0.05
C31U C32A | 0.05
C31U C32G | 0.08
C31U C32U | 0.09
C31G G50C | 0.07
C31G G50A | 0.11
C31G G50U | 0.06
C31G C32U | 0.04

Variant | self-cleavage
C31G C32A | 0.02
C31G C32G | 0.1
C31U G51C | 0.06
C31U G51A | 0.29
C31U G51U | 0.13
C31G C52A | 0.1
C31G C52U | 0.12
C31G C52G | 0.15
C31U G48A | 0.05
C31U G48C | 0.05
C31U G48U | 0.04
C31G C33U | 0.06
C31G C33G | 0.03
C31G C33A | 0.04
C31G G53U | 0.07
C31G G53A | 0.08
C31G G53C | 0.04
C31U G42C | 0.07
C31U G42U | 0.03
C31U G42A | 0.09
C31U U12A | 0.28
C31U U12G | 0.19
C31U U12C | 0.11
